Legend:
[1] = Antioxidant activity assessed as DPPH free radical scavenging activity after 30 mins; assay type: functional
How it was run: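 DPPH (0.05 mM in methanol) mixed with equal volume of compound (DMSO solution diluted in methanol), kept in dark at room temperature 30 min; absorbance at 517 nm, methanol control, ascorbic acid positive control. IC50 = concentration giving 50% of maximum scavenging; mean ± SD of independent triplicate experiments.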

HL-60 = assay: Cytotoxicity against human HL60 cells assessed as decrease in cell survival after 72 hrs by MTT assay; assay type: functional, cell-based; conditions: HL-60, 72 h
How it was run: (§1)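 HeLa (2000/well), A549 and MRC-5 (5000/well) seeded 20 h before treatment; HL-60 (7000/well) 2 h before. Five concentrations (6.25–100 μM or 3.125–50 μM) from 5 mM DMSO stocks, final DMSO ≤1%, 72 h; survival by MTT. Cisplatin positive control; three independent experiments in triplicate.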

MRC5 = assay: Cytotoxicity against human MRC5 cells assessed as decrease in cell survival after 72 hrs by MTT assay; assay type: cell-based; conditions: MRC5, 72 h; how it was run: as §1
A549 = assay: Cytotoxicity against human A549 cells assessed as decrease in cell survival after 72 hrs by MTT assay; assay type: functional, cell-based; conditions: A549, 72 h; how it was run: as §1
HeLa = assay: Cytotoxicity against human HeLa cells assessed as decrease in cell survival after 72 hrs by MTT assay; assay type: functional, cell-based; how it was run: as §1

Structure (SMILES): O=C(/C=C/c1ccc(C(=O)Nc2nnc(-c3ccc(O)c(O)c3)s2)cc1)c1ccc(F)cc1
- IC50 [1]: 17.8 µM
- IC50 (HL-60): 10.6 µM
- IC50 (MRC5): 45.8 µM
- IC50 (A549): 89.3 µM
- IC50 (HeLa): 17.8 µM

Structure (SMILES): O=C(/C=C/c1ccc(C(=O)Nc2nnc(-c3ccc(O)c(O)c3)s2)cc1)c1ccc(Br)cc1
- IC50 [1]: 18 µM
- IC50 (HL-60): 9.74 µM
- IC50 (MRC5): 38.2 µM
- IC50 (A549): 87.7 µM
- IC50 (HeLa): 40.2 µM

Structure (SMILES): COc1ccc(C(=O)/C=C/c2ccc(C(=O)Nc3nnc(-c4ccc(O)c(O)c4)s3)cc2)cc1
- IC50 [1]: 17.9 µM
- IC50 (HL-60): 16.4 µM
- IC50 (MRC5): 81.3 µM
- IC50 (A549): 89.1 µM
- IC50 (HeLa): 57.6 µM

Structure (SMILES): O=C1O[C@H]([C@@H](O)CO)C(O)=C1O [ASCORBIC ACID]
- IC50 [1]: 20.2 µM

Structure (SMILES): Cc1ccc(C(=O)/C=C/c2ccc(C(=O)Nc3nnc(-c4ccc(O)c(O)c4)s3)cc2)cc1
- IC50 [1]: 11.8 µM
- IC50 (HL-60): 8.44 µM
- IC50 (MRC5): 33.7 µM
- IC50 (A549): 26.4 µM
- IC50 (HeLa): 11.2 µM

Structure (SMILES): Cc1ccccc1C(=O)C=Cc1ccc(C(=O)Nc2nnc(-c3ccc(O)c(O)c3)s2)cc1
- IC50 [1]: 11.7 µM
- IC50 (HL-60): 7.62 µM
- IC50 (MRC5): 18.6 µM
- IC50 (A549): 21.8 µM
- IC50 (HeLa): 9.12 µM

Structure (SMILES): O=C(Nc1nnc(-c2ccc(O)c(O)c2)s1)c1ccc(C=CC(=O)c2ccccc2F)cc1
- IC50 [1]: 13.9 µM
- IC50 (HL-60): 8.88 µM
- IC50 (MRC5): 39.6 µM
- IC50 (A549): 46.9 µM
- IC50 (HeLa): 11.1 µM

Structure (SMILES): COc1ccccc1C(=O)C=Cc1ccc(C(=O)Nc2nnc(-c3ccc(O)c(O)c3)s2)cc1
- IC50 [1]: 9.76 µM
- IC50 (HL-60): 12 µM
- IC50 (MRC5): 48 µM
- IC50 (A549): 50.2 µM
- IC50 (HeLa): 10.2 µM

Structure (SMILES): O=C(Nc1nnc(-c2ccc(O)c(O)c2)s1)c1ccc(/C=C/C(=O)c2cccc3cc4ccccc4cc23)cc1
- IC50 [1]: 13.5 µM
- IC50 (HL-60): 6.92 µM
- IC50 (MRC5): 21.2 µM
- IC50 (A549): 23.2 µM
- IC50 (HeLa): 11 µM

Structure (SMILES): O=C(/C=C/c1ccc(C(=O)Nc2nnc(-c3ccc(O)c(O)c3)s2)cc1)c1ccc([N+](=O)[O-])cc1
- IC50 [1]: 14 µM
- IC50 (HL-60): 11.2 µM
- IC50 (MRC5): 39.4 µM
- IC50 (A549): 128 µM
- IC50 (HeLa): 54.8 µM

From ChEMBL document CHEMBL4257556, “Novel 1,3,4-thiadiazole-chalcone hybrids containing catechol moiety: synthesis, antioxidant activity, cytotoxicity and DNA interaction studies” (Medchemcomm, 2018)
